Results from ChEMBL document CHEMBL4359878, “Discovery of 4-piperazinyl-2-aminopyrimidine derivatives as dual inhibitors of JAK2 and FLT3” (Eur J Med Chem, 2019).

Columns and labels:
HEL [1] = assay: Induction of cell cycle arrest in human HEL cells assessed as accumulation at S phase at 9 uM after 72 hrs by propidium iodide-staining based flow cytometry (reference value: 41.47%); format: functional
In short: (§1)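 Subconfluent HEL cells were treated for 72 h at 0.33, 1.0, 3.0 or 9.0 μM, with untreated cells as control. Cultures were pulsed with 10 μM BrdU for 30 min at 37 °C before harvest, then PBS-washed, fixed in 70% ethanol and denatured in 2 M HCl. After neutralization, cells were stained with fluorescein anti-BrdU antibody and propidium iodide. DNA content was measured by flow cytometry with 488 nm excitation.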

HEL [2] = assay: Induction of cell cycle arrest in human HEL cells assessed as accumulation at G2 phase at 1 uM after 72 hrs by propidium iodide-staining based flow cytometry (reference value: 15.10%); format: functional; in short: as §1
HEL [3] = assay: Induction of cell cycle arrest in human HEL cells assessed as accumulation at G2 phase at 0.33 uM after 72 hrs by propidium iodide-staining based flow cytometry (reference value: 15.10%); format: functional; in short: as §1
HEL [4] = assay: Induction of apoptosis in human HEL cells assessed as viable cells at 0.33 uM after 72 hrs by FITC-annexin V/propidium iodide-double staining based flow cytometry (reference value: 93.77%); format: functional; conditions: read-out: Activity
HEL [5] = assay: Induction of apoptosis in human HEL cells assessed as necrotic cells at 9 uM after 72 hrs by FITC-annexin V/propidium iodide-double staining based flow cytometry (reference value: 2.40%); format: functional
HEL [6] = assay: Induction of cell cycle arrest in human HEL cells assessed as accumulation of cells at G1/S phase after 72 hrs by propidium iodide-staining based flow cytometry; format: functional; in short: as §1
HEL [7] = assay: Induction of cell cycle arrest in human HEL cells assessed as accumulation at G1 phase at 1 uM after 72 hrs by propidium iodide-staining based flow cytometry (reference value: 43.12%); format: functional; in short: as §1
[8] = biological target: T1, Tyrosine-protein kinase JAK2 (Homo sapiens, UniProt O60674); assay: (§2) Inhibition of N-terminal His-tagged human JAK2 catalytic domain (826 to 1132 resiudes) expressed in baculovirus expression system using FAM-labeled peptide as substrate preincubated for 10 mins followed by substrate addition measured after 1 hr in presence of ATP by mobility shift assay
T1 sequence (O60674 whole entry, the tested form may be a part): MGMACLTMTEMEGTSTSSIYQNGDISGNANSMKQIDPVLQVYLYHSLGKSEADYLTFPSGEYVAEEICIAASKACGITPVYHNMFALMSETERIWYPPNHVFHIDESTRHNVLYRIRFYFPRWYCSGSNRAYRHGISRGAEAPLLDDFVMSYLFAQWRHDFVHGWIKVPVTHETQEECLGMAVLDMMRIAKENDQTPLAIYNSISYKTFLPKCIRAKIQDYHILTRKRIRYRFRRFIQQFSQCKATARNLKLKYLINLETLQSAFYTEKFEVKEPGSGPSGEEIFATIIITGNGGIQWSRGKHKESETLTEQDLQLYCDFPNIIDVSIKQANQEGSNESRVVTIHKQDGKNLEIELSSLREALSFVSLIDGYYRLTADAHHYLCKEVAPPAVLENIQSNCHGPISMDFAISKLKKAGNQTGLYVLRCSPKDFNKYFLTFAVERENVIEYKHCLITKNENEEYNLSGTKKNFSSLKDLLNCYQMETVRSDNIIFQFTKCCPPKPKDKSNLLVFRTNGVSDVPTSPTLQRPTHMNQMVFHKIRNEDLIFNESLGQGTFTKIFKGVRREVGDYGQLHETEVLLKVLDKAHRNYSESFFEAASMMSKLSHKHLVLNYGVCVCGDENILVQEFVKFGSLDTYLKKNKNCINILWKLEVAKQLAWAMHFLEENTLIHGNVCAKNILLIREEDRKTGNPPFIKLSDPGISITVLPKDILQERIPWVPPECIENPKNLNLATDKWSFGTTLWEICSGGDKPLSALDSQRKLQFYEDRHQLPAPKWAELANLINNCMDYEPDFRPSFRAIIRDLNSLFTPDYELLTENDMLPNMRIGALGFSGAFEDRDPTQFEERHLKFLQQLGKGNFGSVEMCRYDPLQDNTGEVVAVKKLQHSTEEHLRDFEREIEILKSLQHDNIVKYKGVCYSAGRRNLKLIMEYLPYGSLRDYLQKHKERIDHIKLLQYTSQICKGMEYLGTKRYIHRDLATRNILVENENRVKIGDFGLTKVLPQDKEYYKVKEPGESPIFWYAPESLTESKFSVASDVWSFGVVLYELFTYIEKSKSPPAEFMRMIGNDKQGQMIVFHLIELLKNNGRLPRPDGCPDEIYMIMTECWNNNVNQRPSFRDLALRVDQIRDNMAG
In short: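 Caliper mobility-shift assay with recombinant kinase in 50 mM HEPES pH 7.5, 0.0015% Brij-35. Compound was diluted from DMSO and preincubated with enzyme for 10 min at room temperature. FAM-labeled peptide plus ATP was then added and the reaction run for 1 h at 28 °C. It was stopped with an EDTA (50 mM) buffer. Conversion gave percent inhibition relative to max/min controls, and IC50 came from a four-parameter Hill fit. Duplicate wells were used.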

HEL [9] = assay: Induction of cell cycle arrest in human HEL cells assessed as accumulation at G1 phase at 3 uM after 72 hrs by propidium iodide-staining based flow cytometry (reference value: 43.12%); format: functional; in short: as §1
HEL [10] = assay: Induction of apoptosis in human HEL cells assessed as early apoptotic cells at 1 uM after 72 hrs by FITC-annexin V/propidium iodide-double staining based flow cytometry (reference value: 2.23%); format: functional
HEL [11] = assay: Induction of apoptosis in human HEL cells assessed as necrotic cells at 0.33 uM after 72 hrs by FITC-annexin V/propidium iodide-double staining based flow cytometry (reference value: 2.40%); format: functional
HEL [12] = assay: Induction of apoptosis in human HEL cells after 72 hrs by FITC-annexin V/propidium iodide-double staining based flow cytometry; format: functional, cell-based
HEL [13] = assay: Antiproliferative activity against human HEL cells assessed as growth inhibition after 72 hrs by CCK-8 assay; format: functional
In short: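 CCK-8 viability readout. Cells were cultured in RPMI 1640 with 10% FBS and 1% penicillin/streptomycin and seeded at 3000 (HEL), 5000 (MV4-11) or 3000 (HL60) cells/well. Increasing compound concentrations were applied for 72 h, then CCK-8 was added for a further 3 h and absorbance read at 450 nm. Inhibition = (1−A_sample/A_control)×100, normalized to DMSO controls. Value is the mean of three independent measurements, obtained by curve fitting.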

HEL [14] = assay: Induction of apoptosis in human HEL cells assessed as late apoptotic cells at 0.33 uM after 72 hrs by FITC-annexin V/propidium iodide-double staining based flow cytometry (reference value: 1.63%); format: functional
HEL [15] = assay: Induction of cell cycle arrest in human HEL cells assessed as accumulation at G1 phase at 9 uM after 72 hrs by propidium iodide-staining based flow cytometry (reference value: 43.12%); format: functional; in short: as §1
HEL [16] = assay: Induction of apoptosis in human HEL cells assessed as late apoptotic cells at 1 uM after 72 hrs by FITC-annexin V/propidium iodide-double staining based flow cytometry (reference value: 1.63%); format: functional
HEL [17] = assay: Induction of apoptosis in human HEL cells assessed as early apoptotic cells at 0.33 uM after 72 hrs by FITC-annexin V/propidium iodide-double staining based flow cytometry (reference value: 2.23%); format: functional
HEL [18] = assay: Induction of apoptosis in human HEL cells assessed as early apoptotic cells at 3 uM after 72 hrs by FITC-annexin V/propidium iodide-double staining based flow cytometry (reference value: 2.23%); format: functional
[19] = biological target: T1, Tyrosine-protein kinase JAK2; assay: as §2, with “system at 100 nM” for “system”, “assay relative to control” for “assay”
In short: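 Single-concentration (100 nM) percent inhibition in the mobility-shift JAK2 assay. Enzyme was preincubated with compound for 10 min at room temperature in HEPES pH 7.5/Brij-35 buffer. FAM-peptide and ATP were then added and the reaction run for 1 h at 28 °C before EDTA stop. Inhibition = (max−conversion)/(max−min)×100. Each compound was tested at least twice and the values averaged.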

**Q.** Which results are given for `CC(=O)c1ccc(NC(=O)N2CCN(c3ccnc(Nc4ccc(N5CCOCC5)cc4)n3)CC2)cc1`?
**A.** Activity (HEL [1]): 19.26%; Activity (HEL [2]): 6.97%; Activity (HEL [3]): 7.31%; viability at 0.33 µM (HEL [4]): 88.3%; Activity (HEL [5]): 9.77%; Activity (HEL [6]): Dose-dependent effect; Activity (HEL [7]): 61.44%; IC50 [8]: 27 nM; Activity (HEL [9]): 71.85%; Activity (HEL [10]): 16.97%; Activity (HEL [11]): 3.3%; Activity (HEL [12]): Dose-dependent effect; GI50 (HEL [13]): 4300 nM; Activity (HEL [14]): 4.3%; Activity (HEL [15]): 78.05%; Activity (HEL [16]): 22.4%; Activity (HEL [17]): 4.07%; Activity (HEL [18]): 31.87%; inhibition [19]: 86.7%
